Assay outcomes as filed in PubChem BioAssay.
Shown are actives, neighbours in structure and some others; about 2.9% of the full set was active somewhere.
SENP1 inh – inhibitors of human SENP1 SUMO protease catalytic domain; Q9P0U3; recombinant SENP1 catalytic domain, CyPet-SUMO1-YPet FRET cleavage; inhibition, % at 10 µM; 0.21% of 360,000 active; AID 624204;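 active means inhibition at least 30% at 10 µM, raw YFP signal under a set limit, fluorescence ratio 0.5 to 1.5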
Target sequence (Q9P0U3 419-644 limits assumed): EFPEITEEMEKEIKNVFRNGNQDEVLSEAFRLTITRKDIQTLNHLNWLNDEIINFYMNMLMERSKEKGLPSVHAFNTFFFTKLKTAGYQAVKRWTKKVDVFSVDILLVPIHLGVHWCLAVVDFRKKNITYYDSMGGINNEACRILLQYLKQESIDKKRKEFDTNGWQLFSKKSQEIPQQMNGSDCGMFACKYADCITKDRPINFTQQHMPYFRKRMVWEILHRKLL
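Compound: 10 µM single point, 0.5% DMSO; Test system: hSENP1 catalytic domain, recombinant; Timing: 50 min reaction at room temperature; Technique: FRET, CFP and YFP emission; Control set: no-enzyme wells low, DMSO-plus-enzyme wells high control.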
SENP8 block-1 – blocks human SENP8 cleavage of Nedd8 substrate | Q96LD8 | recombinant SENP8, Nedd8 substrate fluorescence | inhibition, % at 20 µM | 0.64% of 360,000 active | AID 602440; in the data active means inhibition mostly above about 40%, no sharp cut-off; inactive means mostly below about 27%
Target sequence (Q96LD8 whole entry, looked up): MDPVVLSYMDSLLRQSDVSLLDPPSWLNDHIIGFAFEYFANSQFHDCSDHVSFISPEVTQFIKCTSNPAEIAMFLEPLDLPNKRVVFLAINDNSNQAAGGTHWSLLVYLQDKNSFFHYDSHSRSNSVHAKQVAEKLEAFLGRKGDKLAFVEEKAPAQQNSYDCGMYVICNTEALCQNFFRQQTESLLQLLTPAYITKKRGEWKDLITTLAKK
Apaf-1 inh – blocks human Apaf-1 apoptosome activity | O14727 | reconstituted apoptosome caspase-3 activity, DEVD-Rh110 fluorescence | inhibition, % at 20 µM | 0.71% of 330,000 active; active means inhibition of at least 40% at 20 µM
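Assay system: Apoptosome proteins | Medium: pH 7.5 Hepes buffer with CHAPS, BSA, DTT | Also added: Cytochrome c and DEVD-Rh110 substrate | Times: 30 min plus 50 min, RT | Detection: Rhodamine 110 fluorescence at Ex 480/Em 540 nm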
SENP6 block – blocks the human protease SENP6; Recombinant SENP6 catalytic domain, aminoluciferin luminescence; Q9GZR1; inhibition, % at 10 µM; 1.8% of 330,000 active;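 active means inhibition above about 50% at the single tested dose, limit read from the data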
SENP8 block-2 – blocks the human protease SENP8; purified SENP8, Z-RLRGG-aminoluciferin cleavage, luminescence; 1.2% of 330,000 active; inhibition, % at 10 µM; in the data active means inhibition above about 50%
SENP7 block – blocks the human protease SENP7. inhibition, % at 5 µM. AID 434973. Q9BQF6. recombinant SENP7, Z-RLRGG-aminoluciferin luminescence, 40 min. 1.5% of 330,000 active;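 active means inhibition above about 50% at the single test dose, limit read from the data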
SENP8 confirm – confirmation of human SENP8 protease inhibitors. inhibition, % at 12.5 µM. Recombinant SENP8, Z-RLRGG-aminoluciferin luminescence, 60 min. 40% of 6,200 active. AID 488912. shares compounds with SENP7 block;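 active means mean inhibition across replicates above about 50%, limit read from the data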
SENP6 conf – human SENP6 inhibition, confirmed. recombinant SENP6, Z-RLRGG-aminoluciferin luminescence. shares compounds with SENP7 block. inhibition, % at 12.5 µM. 58% of 6,200 active. AID 488915
SENP7 conf – human SENP7 inhibition, confirmed; shares compounds with SENP7 block; 69% of 6,200 active; inhibition, % at 12.5 µM; recombinant SENP7, Z-RLRGG-aminoluciferin luminescence, 40 min
Casp3 SENP sel – caspase-3 inhibition (SENP selectivity assay); purified caspase-3, Z-DEVD-aminoluciferin luminescence, 60 min; 60% of 6,200 active; AID 488918; shares compounds with SENP7 block; inhibition, % at 12.5 µM;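 active means mean inhibition above about 50%, limit read from the data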
SENP luc ctr – counter-screen for SENP inhibitors: luminescence interference | shares compounds with SENP7 block | Pre-incubated SENP8/Z-RLRGG-aminoluciferin, luciferase luminescence interference | inhibition, % at 12.5 µM | 39% of 6,200 active;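 active means mean inhibition above about 50% when retested at one dose, limit read from the data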
Each line names hits and unclear results; the compound was inactive in the other large screens (follow-up assays come after a bar, where shown).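 How the source made its calls, unless noted: active means mean inhibition above about 50% in the one-dose retest (limit read from the data); inactive means the rest.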

c1ccc(-c2noc(-c3cccc4ccccc34)n2)nc1	SENP6 block 96.1, SENP8 block-2 89.1, SENP7 block 90.3 | SENP8 confirm 92.6 | SENP6 conf 94.6 | SENP7 conf 100.8 | Casp3 SENP sel 90.0 | SENP luc ctr 94.2
Cc1ccccc1COc1ccc2oc(C)c(C(=O)O)c2c1	none
O=C(CCCc1ccccn1)c1ccc(-c2ccccc2)cc1	none (no result: Apaf-1 inh, SENP6 block, SENP8 block-2, SENP7 block)
CSCc1ccc(C(=O)OCC(=O)NC2CCCC2)o1	none (no result: Apaf-1 inh, SENP6 block, SENP8 block-2, SENP7 block)
COc1ccc(/C=N/Nc2nc(C(=O)O)cs2)cc1	SENP6 block 92.9, SENP8 block-2 95.7, SENP7 block 96.5 | SENP8 confirm 97.1 | SENP6 conf 97.6 | SENP7 conf 102.1 | Casp3 SENP sel 63.2 | SENP luc ctr 97.6
Cc1cccc(C)c1-n1nnnc1C(c1ccnc2ccccc12)N(C)Cc1ccccc1 (centres undefined)	none (no result: Apaf-1 inh, SENP6 block, SENP8 block-2, SENP7 block)
O=C(COC(=O)c1cc(=O)[nH]c2ccccc12)c1ccc(Br)cc1	none
CC(C)(C)OC(=O)[C@H](CCCCN)NC(=O)c1nc[nH]c1C(=O)N[C@@H](CCCCN)C(=O)OC(C)(C)C	none
Oc1ccc(/C=N/Nc2cccc(Cl)n2)c(O)c1	SENP6 block 97.1, SENP8 block-2 97.5, SENP7 block 97.9 | SENP8 confirm 98.6 | SENP6 conf 98.9 | SENP7 conf 102.2 | Casp3 SENP sel 96.0 | SENP luc ctr 97.6
O=[N+]([O-])c1cccc(-c2noc(-c3ccco3)n2)c1	SENP6 block 68.3, SENP7 block 54.3 | SENP8 confirm inactive | SENP6 conf inactive | SENP7 conf inactive | Casp3 SENP sel inactive | SENP luc ctr inactive
O=C(Nc1ccccn1)c1sc2cccc(F)c2c1Cl	SENP7 block 90 | SENP8 confirm inactive | SENP6 conf inactive | SENP7 conf inactive | Casp3 SENP sel inactive | SENP luc ctr inactive
Cc1ccc(-n2nc3ccc(NC(=O)C(C)C)cc3n2)cc1	SENP6 block 76.3, SENP7 block 80.4 | SENP8 confirm inactive | SENP6 conf inactive | SENP7 conf inactive | Casp3 SENP sel inactive | SENP luc ctr inactive
NC(=O)CC(NC(=O)Cc1ccc(Cl)cc1)c1ccc(N2CCC(Cc3ccccc3)CC2)c([N+](=O)[O-])c1 (centres undefined)	none
COc1ccc(C(=O)Nc2ccc3ncccc3c2)cc1	SENP6 block 81.3, SENP8 block-2 79.3, SENP7 block 87.2 | SENP8 confirm inactive | SENP6 conf 85.6 | SENP7 conf 97.5 | Casp3 SENP sel 89.2 | SENP luc ctr inactive
CCC(C)CN1C(=O)CN(S(C)(=O)=O)CC1(C)C(=O)NCc1ccccc1 (centres undefined)	none (no result: Apaf-1 inh, SENP6 block, SENP8 block-2, SENP7 block)
O=C(Nc1ccc(COc2ccccc2)cc1)Nc1cccc(C(=O)O)c1	SENP6 block 97, SENP8 block-2 93, SENP7 block 92 | SENP8 confirm inactive | SENP6 conf 100 | SENP7 conf inactive | Casp3 SENP sel 60 | SENP luc ctr inactive
Fc1ccc(N2CCN(c3cnc4ccccc4n3)CC2)cc1	none
N/C(=N\OC(=O)c1cccs1)c1cccc(Br)c1	SENP8 block-2 80.1, SENP7 block 87.5 | SENP8 confirm 87.3 | SENP6 conf 88.6 | SENP7 conf 99.1 | Casp3 SENP sel 89.6 | SENP luc ctr 82.0
CCNC(=S)NNC(=O)c1cc(-c2ccc(OC)cc2)nc2ccccc12	SENP6 block 93, SENP8 block-2 91, SENP7 block 95 | SENP8 confirm 96 | SENP6 conf 96 | SENP7 conf 100 | Casp3 SENP sel 97 | SENP luc ctr 90
O=C(Nc1ccc(OCc2ccccc2)cc1)c1ccccc1	SENP7 block 67 | SENP8 confirm inactive | SENP6 conf inactive | SENP7 conf inactive | Casp3 SENP sel inactive | SENP luc ctr inactive
COc1ccc(-c2cn(Cc3ccc4ccccc4c3)nn2)cc1	none
